Active and inactive are the calls of the source. No cut-off for these calls is given here.
Columns and labels:
[1] = tested on: SH-SY5Y; test: Cytoprotective activity in human SH-SY5Y cells assessed as increase in Nrf2 mRNA expression level at 10 uM incubated for 6 hrs by RT-PCR analysis; type: functional, cell-based
In short: (§1)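 SH-SY5Y cells in EMEM/F-12 (1:1) with 10% heat-inactivated FBS, 37 °C, 5% CO2, exposed 6 h to 10 μM compound, final DMSO <0.1%. Total RNA extracted and Nrf2 and HO-1 mRNA quantified by real-time RT-PCR with GAPDH as endogenous reference. Mean ± SEM, experiments repeated at least three times.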

[2] = tested on: SH-SY5Y; test: Neuroprotective activity in human SH-SY5Y cells assessed as reduction in H2O2-induced intracellular ROS formation at 10 uM and measured for 30 to 300 mins by DCFH-DA staining based assay; type: functional, cell-based
In short: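 SH-SY5Y cells loaded with 25 μM DCFH-DA for 45 min, then given 10 μM compound together with 300 μM H2O2. Fluorescence read at ex 485/em 530 nm over 30–300 min. Compared against H2O2 alone by Dunnett's test.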

[3] = tested on: SH-SY5Y; test: Cytoprotective activity in human SH-SY5Y cells assessed as increase in HO1 mRNA expression level at 10 uM incubated for 6 hrs by RT-PCR analysis relative to control; type: functional; in short: as §1
[4] = species on record: Homo sapiens; test: Activation of alpha secretase in human H4 cells harboring swedish mutant form of APP assessed as increase in sAPPalpha protein level at 10 uM incubated for 24 hrs by Western blot analysis
[5] = tested on: H4; test: Cytotoxicity against human H4 cells harboring swedish mutant form of APP assessed as reduction in cell viability up to 20 uM incubated for 24 hrs by MTT assay; type: cell-based; conditions: h4, 24 h
[6] = tested on: SH-SY5Y; test: Neuroprotective activity in human SH-SY5Y cells assessed as reduction in H2O2-induced intracellular ROS formation at 10 uM preincubated for 24 hrs followed H2O2 addition and measured after 10 to 90 mins by DCFH-DA staining based assay; type: functional, cell-based
In short: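 SH-SY5Y cells pretreated 24 h with 10 μM compound, then loaded with 25 μM DCFH-DA for 45 min and challenged with 300 μM H2O2. Fluorescence (485/530 nm) followed from 10 to 90 min. Compared against H2O2 alone by Dunnett's test.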

[7] = tested on: SH-SY5Y; test: Cytoprotective activity in human SH-SY5Y cells assessed as increase in HO1 protein level incubated for 24 hrs by Western blot analysis; type: functional, cell-based
In short: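 SH-SY5Y cells treated 24 h at 10 or 20 μM. Cells washed in ice-cold PBS, lysed in Tris/NaCl/EDTA/Triton buffer, equal protein run on reducing SDS-PAGE, blotted to PVDF. Probed with anti-HO-1 (1:1000), β-tubulin as loading control, ECL detection. Densitometry expressed as % of control ± SEM.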

[8] = tested on: SH-SY5Y; test: Cytotoxicity against human SH-SY5Y cells assessed as reduction in cell viability up to 20 uM incubated for 24 hrs by MTT assay; type: cell-based
In short: (§2)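 SH-SY5Y cells plated at 2.5×10^4 per well and exposed 24 h to 1–50 μM. MTT at 1 mg/mL in complete medium for 4 h, then SDS solubilisation for 24 h and absorbance read. Viability given as % of untreated control. Dunnett's test, n = 3.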

[9] = tested on: H4; test: Effect on total intracellular APP in human H4 cells harboring swedish mutant form of APP assessed as change in full length APP protein level at 10 uM incubated for 24 hrs by Western blot analysis; type: cell-based; conditions: h4, 24 h
In short: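 H4 cells bearing Swedish APP, kept in DMEM/10% FBS under hygromycin B and blasticidin S selection, treated 24 h with 10 μM. Lysates analysed by Western blot for full-length APP. Densitometry normalized to α-tubulin. One-way ANOVA with post-hoc test.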

[10] = target: Glutamate NMDA receptor; GRIN1/GRIN2A (Homo sapiens, UniProt Q05586+Q12879); test: Antagonist activity at GluN1a/GluN2A (unknown origin) expressed in Xenopus laevis oocytes at -60 mV holding potential by voltage clamp method; type: cell-based
Chain of Glutamate NMDA receptor; GRIN1/GRIN2A (Q12879 whole entry, other chains not shown, the tested form may be a part): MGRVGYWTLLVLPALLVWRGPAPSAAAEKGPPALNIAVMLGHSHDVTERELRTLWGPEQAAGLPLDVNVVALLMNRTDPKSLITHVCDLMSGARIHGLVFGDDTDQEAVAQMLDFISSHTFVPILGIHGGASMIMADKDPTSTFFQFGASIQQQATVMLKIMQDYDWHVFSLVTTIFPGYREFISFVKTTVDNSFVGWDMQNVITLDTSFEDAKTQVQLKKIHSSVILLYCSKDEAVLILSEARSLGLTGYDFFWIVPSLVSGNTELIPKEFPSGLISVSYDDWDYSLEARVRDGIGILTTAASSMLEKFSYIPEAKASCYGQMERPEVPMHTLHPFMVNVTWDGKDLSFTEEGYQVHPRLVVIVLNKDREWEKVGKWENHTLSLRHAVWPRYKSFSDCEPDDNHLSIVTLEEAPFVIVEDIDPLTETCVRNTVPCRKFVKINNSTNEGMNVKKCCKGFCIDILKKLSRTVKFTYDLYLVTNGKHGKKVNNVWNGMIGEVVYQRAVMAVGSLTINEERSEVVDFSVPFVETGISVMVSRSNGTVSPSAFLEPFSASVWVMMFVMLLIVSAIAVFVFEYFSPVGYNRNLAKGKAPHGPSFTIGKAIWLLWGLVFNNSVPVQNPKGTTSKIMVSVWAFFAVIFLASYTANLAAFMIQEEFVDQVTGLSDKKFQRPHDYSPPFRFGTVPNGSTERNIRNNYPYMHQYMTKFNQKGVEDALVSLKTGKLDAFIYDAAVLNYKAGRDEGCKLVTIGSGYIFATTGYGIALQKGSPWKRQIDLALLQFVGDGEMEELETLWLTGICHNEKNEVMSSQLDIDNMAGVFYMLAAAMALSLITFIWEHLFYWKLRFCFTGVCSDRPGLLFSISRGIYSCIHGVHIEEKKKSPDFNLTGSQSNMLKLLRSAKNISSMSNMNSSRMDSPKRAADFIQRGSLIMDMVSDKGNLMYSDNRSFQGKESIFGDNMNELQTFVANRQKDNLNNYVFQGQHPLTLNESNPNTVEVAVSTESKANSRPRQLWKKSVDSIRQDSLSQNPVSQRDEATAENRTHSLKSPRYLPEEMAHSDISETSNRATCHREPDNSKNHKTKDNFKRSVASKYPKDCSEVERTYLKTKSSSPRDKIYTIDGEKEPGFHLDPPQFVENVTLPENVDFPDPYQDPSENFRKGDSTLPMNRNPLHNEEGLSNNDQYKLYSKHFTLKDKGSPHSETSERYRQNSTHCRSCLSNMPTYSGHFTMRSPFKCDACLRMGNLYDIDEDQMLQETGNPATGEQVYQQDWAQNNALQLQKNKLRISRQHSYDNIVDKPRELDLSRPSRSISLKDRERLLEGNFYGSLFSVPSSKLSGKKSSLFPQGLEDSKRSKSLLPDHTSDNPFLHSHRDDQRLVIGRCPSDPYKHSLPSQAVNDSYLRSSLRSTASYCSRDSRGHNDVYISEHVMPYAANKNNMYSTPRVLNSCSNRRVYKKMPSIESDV
In short: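 Rat-free detail absent; GluN1-1a/GluN2A cRNA (1:1 by weight) injected into defolliculated oocytes, kept 3–4 days at 18 °C in modified Barth's media. Two-electrode voltage clamp at -60 mV, perfusion with 96 mM NaCl, 2 mM KCl, 1.8 mM CaCl2, 10 mM HEPES pH 7.5. Currents evoked by 100 μM NMDA + 10 μM glycine; compound 0.01–100 μM added at steady state until new plateau; % control fit to Hill equation for IC50; ≥5 oocytes.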

[11] = tested on: SH-SY5Y; test: Cytoprotective activity in human SH-SY5Y cells assessed as increase in HO1 protein level at 20 uM incubated for 24 hrs by Western blot analysis; type: functional
In short: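 SH-SY5Y human neuroblastoma cells (EMEM/Ham's F-12 with 10% heat-inactivated FBS, 37 °C, 5% CO2) treated 24 h at 10 or 20 μM, compound diluted from DMSO stock (final DMSO <0.1%). Whole-cell lysates in Tris/NaCl/EDTA/Triton buffer, SDS-PAGE and PVDF blot probed with anti-HO-1. Tubulin served as loading control, ECL detection, densitometry given as % of untreated control.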

[12] = tested on: SH-SY5Y; test: Cytotoxicity against human SH-SY5Y cells assessed as reduction in cell viability up to 50 uM incubated for 24 hrs by MTT assay; type: cell-based; in short: as §2

Compound	Activity [1]	Activity [2]	Activity [3]	activation [4]	Activity [5]	Activity [6]	Activity [7]	Activity [8]	Activity [9]	IC50 [10] [µM]	fold change (FC) [11]	Activity [12]
COc1cc(/C=C/C(=O)NCCCCCCNC23CC4CC(C)(CC(C)(C4)C2)C3)ccc1O	Active	Active	150%	Active	Non-Toxic	Active	Dose-dependent effect	Non-Toxic	Non-Toxic	6.9	2	
COc1cc(/C=C/C(=O)NCCCNC(=O)C23CC4(C)CC(C)(CC(N)(C4)C2)C3)ccc1O										> 100		
COc1cc(/C=C/C(=O)NCCCCNC(=O)C23CC4(C)CC(C)(CC(N)(C4)C2)C3)ccc1O										> 100		
COc1cc(/C=C/C(=O)NCCCCCNC23CC4CC(C)(CC(C)(C4)C2)C3)ccc1O	inactive	Active	inactive	inactive	Non-Toxic	Active		Non-Toxic	Non-Toxic	14.1		
COc1cc(/C=C/C(=O)NCCCNC23CC4CC(C)(CC(C)(C4)C2)C3)ccc1O										> 100		
COc1cc(/C=C/C(=O)NCCNC(=O)C23CC4(C)CC(C)(CC(N)(C4)C2)C3)ccc1O										> 100		
COc1cc(/C=C/C(=O)O)ccc1O [FERULATE]	inactive	Active	inactive	inactive		Active		Non-Toxic				Non-Toxic
COc1cc(/C=C/C(=O)NCCCCNC23CC4CC(C)(CC(C)(C4)C2)C3)ccc1O	inactive	Active	inactive	inactive	Non-Toxic	Active		Non-Toxic	Non-Toxic	23.9		Non-Toxic
